Screens (PubChem BioAssay)
Most compounds without a hit are left out; they make up all but 1.6% or so of the library.
CFTR F508del cor – F508del CFTR correction, initial screen, CFBE line, single point. CFBE cells, YFP halide quenching; stimulated with forskolin plus potentiator P3; % fluorescence drop versus neutral controls. activity (quench increase), % at 7.58 µM. 350,000 tested, 0.36% active;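 active = mean added fluorescence quench of at least 8% versus neutral control, with both replicates also reaching 8%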;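 also: cells transiently co-express mutant CFTR-F508del with the halide-sensitive YFP; corrector assay measuring rescue of mutant channel to the surface after 24 h compound exposure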
Scp1 inh – Scp-1 phosphatase inhibitors, primary screen, biochemical, colorimetric, uHTS. Carboxy-terminal domain RNA polymerase II polypeptide A small phosphatase 1 (Homo …. Recombinant Scp1, phosphopeptide, malachite green phosphate absorbance. inhibition, % at 20 µM. 340,000 tested, 0.88% active. AID 493091, 2011;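 active = inhibition above about 50% at 20 µM, limit read from the data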;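 also: plate controls were DMSO wells with enzyme for no effect and wells lacking enzyme for full effect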
Target sequence (Q9GZU7 76-261 limits assumed): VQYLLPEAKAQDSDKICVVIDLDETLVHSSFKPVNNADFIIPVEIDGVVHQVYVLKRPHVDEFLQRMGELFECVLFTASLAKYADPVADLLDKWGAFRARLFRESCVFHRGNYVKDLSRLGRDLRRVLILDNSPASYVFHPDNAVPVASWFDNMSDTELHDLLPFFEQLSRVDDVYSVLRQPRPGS
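Test system: SCP-1 catalytic domain; Buffer or medium: Acidic Tris acetate buffer with magnesium and detergent; Also added: Phosphorylated 17-residue peptide substrate; Compound: single 20 µM dose, 1% DMSO; Schedule: enzyme reaction 45 min at room temperature, colour 5 min, stabilisation 30 min; Signal: Phosphate-binding colour reagent, absorbance read at 630 nm.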
DNMT1 block – human DNMT1 methyltransferase inhibitors, primary screen, biochemical, molecular beacon, fluorescence, HinP1I cleavage, uHTS; DNA (cytosine-5)-methyltransferase 1 (Homo sapiens), P26358; inhibition (reported as % activation of signal), % at 10 µM; 360,000 tested, 0.83% active; in the data active = inhibition above about 50%
STEP block – STEP phosphatase inhibitors, primary screen, biochemical, fluorescence intensity, uHTS | Tyrosine-protein phosphatase non-receptor type 5 (Homo sapiens), P54829 | recombinant STEP, OMFP fluorogenic substrate | inhibition, % at 20 µM | 360,000 tested, 0.25% active | AID 588621, 2011;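 active = inhibition at 20 µM, scaled per plate between control wells, above about 37%, limit read from the data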;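 also: 0% = DMSO with enzyme and substrate and 100% = substrate only without enzyme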
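System: STEP (striatal-enriched tyrosine phosphatase) enzyme, cell-free; medium: Bis-Tris pH 6.0 buffer with DTT, detergent; dosing: 20 µM, 1% DMSO; times: reaction 20 min, ambient temperature; detection: fluorescence, 480/540 nm; read-out basis: normalized % inhibition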
SUMO1 PPI mod – modulators of SUMO1 protein-protein interactions, primary screen, biochemical, uHTS. Small ubiquitin-related modifier 1 (Homo sapiens), P63165. SUMO1 binding to a labelled peptide, TR-FRET, 1 h. inhibition, % at 20 µM. 360,000 tested, 0.33% active. AID 602429, 2012; in the data active = inhibition above about 37%
Target sequence (P63165 whole entry, looked up): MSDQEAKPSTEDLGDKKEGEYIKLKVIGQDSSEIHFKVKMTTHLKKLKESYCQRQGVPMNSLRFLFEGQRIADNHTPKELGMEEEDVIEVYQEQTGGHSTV
LMPTP inh – LMPTP phosphatase inhibitors, primary screen, biochemical, fluorescence intensity, uHTS | 360,000 tested, 0.22% active | AID 651560, 2012 | inhibition, % at 20 µM | Low molecular weight phosphotyrosine protein phosphatase (Homo sapiens), P24666 | recombinant LMPTP-A, OMFP fluorogenic substrate;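 active = compounds that cut the enzyme signal by at least half of the control window in the single-dose screen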;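 also: plate controls were DMSO wells with enzyme plus substrate for no effect and substrate without enzyme for full effect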
Target sequence (P24666 whole entry, looked up): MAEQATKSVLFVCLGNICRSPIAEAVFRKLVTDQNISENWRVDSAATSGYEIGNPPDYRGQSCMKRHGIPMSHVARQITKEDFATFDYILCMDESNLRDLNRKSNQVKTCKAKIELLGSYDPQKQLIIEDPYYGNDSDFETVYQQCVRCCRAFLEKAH
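Assay system: LMPTP-A phosphatase enzyme | Input: 0.625 nM enzyme | Also added: Fluorogenic phosphatase substrate OMFP at 400 µM final | Compound dosing: One test concentration per compound, 20 µM, with 3% DMSO overall | Schedule: 50 min enzyme reaction at room temperature, protected from light | Signal: Fluorescence intensity | Benchmarks: no-enzyme and uninhibited controls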
DNMT1 interf DR – spectral interference with molecular beacon fluorescence, dose response, artefact control for DNMT1 inhibitor project, biochemical, fluorescent molecular beacon. shares compounds with DNMT1 block. spectral interference counter-screen. IC50, µM. 200 tested, under 10 active. AID 602382, 2012; call rule not given here
DNMT1 inh conf – DNMT1 methyltransferase inhibitor retest, confirmation, biochemical, molecular beacon, fluorescence, single concentration. DNMT1 molecular beacon HinP1I cleavage. 2,300 tested, 8% active. inhibition, % at 10 µM. shares compounds with DNMT1 block;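 active = average inhibition of at least 30% in the single-concentration confirmation test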
Beacon interf – shows spectral interference in the DNMT1 beacon assay; 2,300 tested, 1% active; shares compounds with DNMT1 block; AID 602387; DNMT1 molecular beacon spectral interference counterscreen, fluorescence 485/520; activation (fluorescence interference), % at 10 µM;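 active = activation of at least 30% at 10 µM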;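 also: DNMT1 catalytic domain with a HinP1I cleavage step and a FAM/dabcyl DNA beacon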
* marks the source's active call; other numbers are inactive results; nt = no result shown.

SMILES	CFTR F508del cor	Scp1 inh	DNMT1 block	STEP block	SUMO1 PPI mod	LMPTP inh	DNMT1 inh conf	Beacon interf	others
COc1cccc2cc(C(=O)NC(C)c3ccccc3)c(=O)oc12 (stereo not drawn)	1	-8	-2	-2	-30	0	nt	nt
O=C(C[C@@H]1CC[C@H]2[C@@H](COC[C@@H](O)CN2Cc2ccc(Cl)cc2)O1)NCc1ccccc1Cl	1	nt	nt	nt	nt	nt	nt	nt
CCc1nnc(NC(=O)c2ccc(OC)cc2)s1	3	-5	-1	-1	2	-1	nt	nt
O=C(O)CN1C(=O)/C(=C\c2ccc(OC(=O)c3ccco3)cc2)SC1=S	-2	6	0	15	-26	2	nt	nt
C[C@H]1CN([C@@H](C)CO)C(=O)c2cccc(NC(=O)C3CCCCC3)c2O[C@H]1CN(C)C	1	nt	nt	nt	nt	nt	nt	nt
O=C(COC(=O)c1ccc(NS(=O)(=O)c2cccs2)cc1)NCc1ccco1	nt	92*	92*	30	40*	50	71*	3	DNMT1 interf DR=>99
COCC(=O)Nc1ccc2c(c1)[C@@H]1C[C@H](CC(=O)N3CCOCC3)O[C@H](CO)[C@@H]1O2	-2	nt	nt	nt	nt	nt	nt	nt
CC(NC(=O)CN(c1ccc(Cl)cc1)S(C)(=O)=O)c1ccccc1 (stereo not drawn)	-2	-10	58*	-2	1	-1	7	5
O=C(NCC1CCCN(Cc2cccc(C(F)(F)F)c2)C1)c1ccc(F)cc1 (stereo not drawn)	2	0	132*	-2	-3	-1	2	0
C=CCn1c(SCC(=O)Nc2ccc(-c3nc4ccc(C)cc4s3)cc2)nnc1-c1ccccc1	nt	61*	74*	10	7	7	5	-3
O=S(=O)(NCc1ccccc1)c1cccc2nsnc12	-1	9	85*	-1	-29	1	1	2
Oc1csc(Cc2nc(-c3ccc(-c4ccccc4)cc3)cs2)n1	nt	1	10	3	0	1	nt	nt
COCCNc1nnc(Cc2ccc(OC)c(OC)c2)c(=O)[nH]1	-3	4	3	-1	-4	-1	nt	nt
COc1ccc(-c2csc3nc(-c4ccc(C)cc4)oc(=O)c23)cc1OC	1	41	85*	14	0	13	0	-8
O=C(CCC(=O)N/N=C/c1ccco1)N/N=C/c1ccco1	3	-13	21	8	-6	1	nt	nt
CCCN1C[C@@H](C)[C@H](OC)CN(C)C(=O)c2ccc(NC(=O)c3ccccn3)cc2OC[C@H]1C	-2	nt	nt	nt	nt	nt	nt	nt
O=C(CN1C(=O)c2ccccc2C1=O)Nc1ccc(-c2nc3ccccc3o2)cc1	nt	-6	78*	2	-5	0	2	2
c1coc(-c2ccc3nncn3c2)c1	0	nt	102*	28	87*	5	76*	1	DNMT1 interf DR=>99
COc1ccc(NC(=O)COC(=O)c2c3c(nc4ccccc24)CCCC3)cc1	nt	2	55*	-1	1	1	2	4
CO[C@@H]1CN(C)C(=O)c2ccc(NS(=O)(=O)CC(F)(F)F)cc2OC[C@@H](C)N(C(=O)NC(C)C)C[C@H]1C	2	nt	nt	nt	nt	nt	nt	nt
CN=c1scc(C)n1/N=C/c1ccc(O)cc1	nt	-5	-13	-1	-8	1	nt	nt
COc1ccc(NC(=O)N(C)C[C@@H]2OCc3cn(nn3)CCCC(=O)N([C@@H](C)CO)C[C@H]2C)cc1	-2	nt	63*	3	3	-2	3	3
Cc1cccc(-c2nnn3c2nc(NCCc2ccc(S(N)(=O)=O)cc2)c2ccccc23)c1	nt	3	42	0	-17	40	nt	nt
C1CCc2c(c(N3CCOCC3)nc3sc4c(N5CCOCC5)nnnc4c23)C1	-1	-9	1	-3	7	-2	nt	nt
Fc1cc(F)c2nc(Nc3nc4cc5c(cc4s3)OCO5)sc2c1	nt	1	72*	1	83*	11	-1	-4
SMILES	CFTR F508del cor	Scp1 inh	DNMT1 block	STEP block	SUMO1 PPI mod	LMPTP inh	DNMT1 inh conf	Beacon interf	others
O=C(Cn1ncc2c1-c1ccccc1OC2)N1CCc2ccccc21	1	-5	-2	-1	1	1	nt	nt
COc1cccc(CNC(=O)[C@H]2[C@H](CO)[C@H]3Cn4c(ccc(-c5cccnc5)c4=O)[C@H]3N2C)c1	1	nt	nt	nt	nt	nt	nt	nt
O=C(O)C1CSC(c2ccco2)N1 (stereo not drawn)	-2	67*	97*	32	23	58*	17	-4
C=CCn1c(SCC(=O)Nc2ccc3c(c2)OCO3)nnc1-c1ccccc1	nt	5	52*	1	-2	3	1	6
CCCNC(=O)[C@H]1[C@H](CO)[C@H]2Cn3c(ccc(C4=CCCC4)c3=O)[C@H]2N1CCC(F)(F)F	1	nt	nt	nt	nt	nt	nt	nt
Cn1cnc(S(=O)(=O)N[C@H]2C=C[C@H](CC(=O)N3CCN(c4ccccc4)CC3)O[C@H]2CO)c1	-1	nt	nt	nt	nt	nt	nt	nt
OC1CCCN(Cc2ccc3ccc4cccc5ccc2c3c45)C1 (stereo not drawn)	nt	0	65*	0	-22	0	1	0
O=C(N/N=C/c1ccc(-c2cccc([N+](=O)[O-])c2)o1)c1cccs1	2	-9	1	1	6	3	nt	nt
